High-throughput results as filed in PubChem.
Rows were chosen to be rich in hits. Some 4.6% of all compounds tested hit in one or more screens of this group.
NLRP3 yeast inh: NALP3 inflammasome inhibitors in reconstituted yeast, primary screen, luminescence, uHTS | 330,000 tested, 0.39% active | inhibition, % at 10 µM | Yeast reconstituted NLRP3/ASC/caspase-1, beta-gal luminescence, 24 h;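 active = inhibition of 50% or more; inactive = inhibition below 50%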;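 note: plate controls were induced DMSO wells for no effect and uninduced yeast grown without galactose for full effect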
PolyA inh: polyadenylation inhibitors in yeast reporter cells, primary screen, luminescence, S. cerevisiae; S. cerevisiae SKY197-pL101 polyadenylation reporter, beta-gal luminescence; efflux-impaired pdr1/pdr3 knockout yeast; score 100 = 6 SD above DMSO; activity score, % at 12 µM; 300,000 tested, 0.02% active;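 active = lowest replicate activity score at least 50, where 100 means six control SD above control mean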;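 note: yeast exposed to compound for 9 h at 30 °C; higher score means more reporter readthrough which indicates perturbed polyadenylation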
Arr AP2 block: inhibitors of beta-arrestin/AP2 binding, primary screen, biochemical, GPCR trafficking, flow cytometry; beta-arrestin 1 C-terminal peptide binding to AP2 beta2-adaptin appendage (human); FITC-arrestin peptide / GST-AP2 beads; AP2 beta2 appendage carries R879A mutation; inhibition, % at 10 µM; 340,000 tested, 0.31% active;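 active = inhibition above a set limit, near 3 SD of compounds lacking own fluorescence, cut at about 54% in these data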;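 note: plate controls were DMSO wells for no effect and 5 µM unlabelled arrestin peptide for full effect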
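System: GST-AP2 R879A bound to glutathione beads, E. coli-expressed. Also added: 50 nM FITC-arrestin peptide. Schedule: compound with beads 12 min RT, then probe 1 h RT. Signal: bead flow cytometry, FITC channel. Read-out basis: percent response.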
NALP1 yeast inh: NALP1 inflammasome inhibitors in reconstituted yeast, colorimetric, S. cerevisiae, triplicate retest | inhibition, % at 10 µM | 280,000 tested, 0.61% active | S. cerevisiae NALP1/ASC/caspase-1 growth, X-gal OD620, 72 h; in the data active = inhibition mostly above about 24%, no sharp cut-off; inactive = mostly below about 32%
DSG3 Ab inh: inhibitors of pemphigus antibody binding to DSG3, primary screen, biochemical, bead-based, flow cytometry, scFv-GFP; DSG3-coupled beads, scFv-anti-DSG3-GFP binding; stronger effect = lower value; binding (percent of control), % at 10 µM; 310,000 tested, 0.48% active; AID 588358, 2011;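 active = binding more than 3 SD below its plate's average and above zero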;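 note: hits lower antibody fragment binding to DSG3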
ALR H2O2 inh: inhibitors of human ALR sulfhydryl oxidase, primary screen, biochemical, H2O2 detection, HRP-luminol luminescence, single point. AID 485317, 2010. inhibition, % (no concentration beside the values). 290,000 tested, 3.8% active. FAD-linked sulfhydryl oxidase ALR (Homo sapiens), P55789. purified ALR, DTT oxidation;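 active = mean replicate inhibition above about 79%, with every replicate also reaching it, limit read from the data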
Target sequence (P55789 whole entry, looked up): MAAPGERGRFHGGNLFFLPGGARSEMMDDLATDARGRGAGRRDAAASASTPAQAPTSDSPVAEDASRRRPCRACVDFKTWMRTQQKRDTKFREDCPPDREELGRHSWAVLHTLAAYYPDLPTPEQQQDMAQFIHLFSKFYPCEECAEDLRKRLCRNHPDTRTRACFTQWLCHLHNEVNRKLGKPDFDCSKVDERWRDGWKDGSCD
The depositor's hits bear a star; x = no result shown.

SMILES	NLRP3 yeast inh	PolyA inh	Arr AP2 block	NALP1 yeast inh	DSG3 Ab inh	ALR H2O2 inh
COc1cccc(C2=NC(C)(C)NC(c3ccccc3O)C2)c1 (configuration not stated)	21.6	-6.4	-6.8	16.3*	100.5	51.6
COc1cccc(/C=N/Nc2nc3ccccc3[nH]2)c1OC	18.1	-2.8	7.0	-0.7	116.3	x
CCOc1ccc(Nc2nc(N(C)c3ccccc3)nc(N)c2[N+](=O)[O-])cc1	14.3	-1.8	10.3	16.9	87.8	1.8
O=C(CNCc1ccc(Cl)cc1)Nc1cc(S(=O)(=O)N2CCCC2)ccc1Cl	x	x	2.4	x	101.1	x
O=C(/C=C/c1ccco1)NCc1ccco1	13.1	10.7	19.7	1.8	79.8*	43.4
COc1cccc(NC(=O)c2ccc(-c3ccc([N+](=O)[O-])cc3)o2)c1	26.1	-32.8	-2.4	-13.6	83.5*	-6.2
O=C(N/N=C/c1ccc(F)cc1)c1c(O)c2ccccc2[nH]c1=O	30.2	59.5*	8.9	36.8	99.3	x
CC(=O)Nc1cccc(-c2csc(Nc3ccc(Cl)cn3)n2)c1	-16.3	-10.2	-32.5	2.3	102.2	98.2*
CC(C)c1ccc(/C=N/Nc2ccc(C(=O)O)cc2)cc1	16.6	-13.9	-1.8	33.7	82.2	98.2*
Cc1ccc(C(=O)N2CCN(c3nc4ccccc4n3C)CC2)cc1	-5.7	9.7	1.3	30.3	112.6	5.6
CCN(CCCNC(=O)CCc1nc(-c2ccc(OC)cc2)no1)c1cccc(C)c1	19.9	-13.0	5.0	10.6	102.5	86.7*
COc1ccc(-c2nc(CC(=O)O)cs2)cc1OC	15.9	6.9	x	11.3	x	0.7
CCC(CC)C(=O)Nc1nnc(S(=O)(=O)N2c3ccccc3CC2C)s1 (configuration not stated)	16.7	-10.3	-4.3	14.2	-14.5*	-0.6
Cc1cc(-c2nnc3n2N=C(c2ccc(-c4ccccc4)cc2)CS3)n[nH]1	15.0	12.6	3.8	-2.2	101.7	-10.8
Cc1ccc2cn[nH]c2c1N	-12.6	-0.1	31.0	11.9	106.7	85.2*
Cc1ccc(OC(=O)COc2ccccc2C)c(-n2nc3ccccc3n2)c1	14.4	-13.4	6.2	0.7	104.2	96.3*
CNc1nc(Nc2ccc(C(C)=O)cc2)nc(OC(C(F)(F)F)C(F)(F)F)n1	-1.6	11.6	-2.3	-0.2	109.3	100.3*
Cc1cc(NS(=O)(=O)c2ccc(NC(=O)c3cnc(Cl)c(Cl)c3)cc2)nc(C)n1	18.3	x	-1.5	x	101.5	98.7*
Cc1cc(O)ccc1NS(=O)(=O)c1ccc2c3c(cccc13)C(=O)N2	20.6	-1.3	17.8	2.9	98.7	98.9*
Cc1ccc(-c2nnc(Nc3ccc4c(c3)OCO4)c3ccccc23)cc1S(N)(=O)=O	-2.0	-11.9	0.2	5.6	97.8	x
COc1ccc(C(c2c[nH]c3ccccc23)c2c[nH]c3ccccc23)cc1O	-0.5	-0.2	1.4	-44.4	105.0	87.9*
CC1CN(CC(O)COc2ccc(C#N)cc2)CCN1CC(O)COc1ccc(C#N)cc1 (configuration not stated)	13.3	-6.6	-3.5	13.0	105.8	0.9
COc1ccc(-c2nc(CN3CCC(C(=O)NC4CC4)CC3)c(C)o2)cc1OC	3.4	14.2	-1.8	-3.6	78.5	-3.8
O=C(CSc1nnc(-c2ccco2)c(-c2ccco2)n1)c1ccccc1	8.5	-16.1	9.2	-11.6	97.2	98.9*
COc1cc(C=Nc2cccc(C)c2)c(O)c([N+](=O)[O-])c1	6.8	-15.7	-5.0	49.0*	95.4	-5.4
SMILES	NLRP3 yeast inh	PolyA inh	Arr AP2 block	NALP1 yeast inh	DSG3 Ab inh	ALR H2O2 inh
Cc1ccc2c(c1)CCCN2S(=O)(=O)c1cccc(C(=O)Nc2ccccc2C(=O)O)c1	18.1	-8.1	2.7	1.6	x	98.1*
C=CCn1c(SCc2ccc(C(=O)O)cc2)nc2sc(C)c(C)c2c1=O	3.3	-10.2	3.6	20.3	100.5	98.7*
O=C(CSC1=NCCS1)Nc1nc2ccccc2s1	42.3	5.7	3.3	12.9	104.8	90.4*
Nc1ccc2nc(-c3cc(Cl)c(N)c(Cl)c3)[nH]c2c1	3.0	3.8	27.6	15.5	83.6	x
C=C1C(=O)OCC2C(C(=O)O)=CC3C(C)C(C)=CC123 (configuration not stated)	x	x	x	x	107.1	x
O=[N+]([O-])c1ccc(-c2cn(-c3ccccc3F)c(=S)[nH]2)cc1	12.5	-16.6	-21.3	2.6	100.1	83.7*
COCc1c(C(=O)N2CCN(Cc3nc4ccccc4s3)CC2)oc2ccccc12	10.3	x	0.4	x	108.1	-1.5
COc1cc(/C=N/NC(=O)CCn2nnc3ccccc32)ccc1O	-28.0	9.7	1.9	6.8	103.2	99.1*
C=CCn1c(C)nnc1SCC(=O)Nc1nc(C)c(C(=O)N(C)C)s1	-4.6	-12.3	21.1	23.9	x	-3.7
Cc1cc(=O)n2nc(N3CCC(C(=O)NCC(C)c4ccccc4)CC3)sc2n1 (configuration not stated)	13.0	-5.3	-6.7	2.2	x	0.6
CCCCSc1nc(C)cc(SCC(=O)N/N=C/c2ccccc2)n1	16.4	5.4	-17.3	20.9	101.2	-2.0
CCn1c(C)nc2cc(C(=O)NNC(=S)NC(=O)c3ccc(OC)cc3)ccc21	17.3	14.0	43.1	-30.6	x	36.6
COc1ccccc1C(=O)N/N=C(\C)c1ccc(NC(=O)C2CC2)cc1	-8.4	5.3	0.5	28.5	2.4*	-2.4
CCCc1nnc(NC(=O)CN2C(=O)c3ccccc3C2=O)s1	10.1	4.8	-4.6	43.6*	99.1	-2.3
CSc1nc(O)c(Nc2cccc(Cl)c2)c(=O)[nH]1	14.4	-17.2	-1.8	-5.4	90.9	88.7*
O=C(c1csc2c1CCCC2)N1CCN(c2ccc(F)cc2)CC1	-15.0	-3.9	8.5	-15.6	x	x
N#Cc1c(NC(=O)c2cnccn2)sc2c1CCCC2	22.0	-5.3	1.5	15.1	98.6	98.3*
CN(C)C(=O)c1ccc(NC(=O)c2cccc(S(=O)(=O)N3CCCc4ccccc43)c2)cc1	5.4	-9.1	-4.5	x	104.9	98.4*
CSc1nc(C2CC2)cc(-c2cccs2)c1C#N	16.0	-14.2	0.8	8.1	8.8*	-4.9
CCOC(=O)C1CCN(CC(=O)c2c(C)n(C)c3ccc(OC)cc23)CC1	11.9	-0.6	-14.6	12.5	110.4	-31.4
N#Cc1ccc(OCC(=O)N2CCN(c3ccc(C(F)(F)F)cn3)CC2)cc1	16.3	x	-8.3	x	103.9	0.5
